The values that follow come from ChEMBL document CHEMBL1143003, “Novel tricyclic compounds having acetylene groups at C-8a and cyano enones in rings A and C: highly potent anti-inflammatory and cytoprotective agents” (J Med Chem, 2007).

Activity calls are given as the source filed them. No cut-off for these calls is given here.

The term IC50 denotes the midpoint of a concentration-inhibition curve.

The subject of one assay is RAW. Put plainly: Inhibition of interferon gamma-stimulated NO production in RAW 264.7 cells after 24 hrs. The format is functional, cell-based, Mus musculus.
For assay [1], the target named is T1, Heme oxygenase 1 (Mus musculus) (UniProt P14901).
T1 sequence (whole entry): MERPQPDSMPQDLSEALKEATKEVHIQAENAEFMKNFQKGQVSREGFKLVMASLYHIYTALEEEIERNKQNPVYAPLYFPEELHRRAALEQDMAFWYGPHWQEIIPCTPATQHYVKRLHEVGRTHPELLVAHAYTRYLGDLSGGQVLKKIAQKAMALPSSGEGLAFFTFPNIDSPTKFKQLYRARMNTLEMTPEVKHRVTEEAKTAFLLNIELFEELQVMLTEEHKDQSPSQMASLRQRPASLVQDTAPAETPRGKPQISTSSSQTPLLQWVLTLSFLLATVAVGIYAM
Put plainly: Induction of HO1 in CD1 mouse stomach at 1 umol, po after 6 hrs. The format is organism-based. The essentials: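 Male CD-1 mice, three per group, were each gavaged with a single 1 μmol dose. HO-1 induction was then assessed in the stomach.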

For assay [2], the target named is T1, Heme oxygenase 1 (Mus musculus). Put plainly: Induction of HO1 in CD1 mouse liver at 1 umol, po after 6 hrs. The format is organism-based. A digest of the protocol:
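Compound given orally at 1 μmol. Livers were collected 6 h later, and HO-1 protein was measured by Western blot.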

In the case of `CC1(C)CC[C@]2(C(=O)n3ccnc3)CC[C@]3(C)[C@H](C(=O)C=C4[C@@]5(C)C=C(C#N)C(=O)C(C)(C)[C@@H]5CC[C@]43C)[C@@H]2C1`, the IC50 with RAW (Mus musculus, RAW, 24 h) was determined as 1 nM. Further, the result in assay [1] and in assay [2] was Active. `CC1(C)C(=O)C(C#N)=C[C@]2(C)C3=CC(=O)C(C#N)=C[C@]3(C#C[Si](C)(C)C)CC[C@@H]12` showed a half-maximal inhibitory concentration (IC50) in the assay with RAW (Mus musculus, RAW, 24 h) of 3 nM.

`C#C[C@@]12C=C(C#N)C(=O)C=C1[C@]1(C)C=C(C#N)C(=O)C(C)(C)C1CC2` (some centres undefined): the 50% inhibitory concentration (IC50) in the assay with RAW (Mus musculus, RAW, 24 h) is 1 nM. On to `CC1(C)C(=O)C(C#N)=C[C@]2(C)C3=CC(=O)C(C#N)=C[C@]3(C)CC[C@@H]12`, for which the 50% inhibitory concentration (IC50) in the assay on RAW (Mus musculus, RAW, 24 h) was found to be 30 nM. The result in assay [1] and in assay [2] was Active. Turning to `CC1(C)C(=O)C(C#N)=C[C@@]2(C)C3=CC(=O)C(C#N)=C[C@@]3(C#C[Si](C)(C)C)CCC12` (some centres undefined), the 50% inhibitory concentration (IC50) in the assay with RAW (Mus musculus, RAW, 24 h) came to 2 nM. That is a single-digit nanomolar value. On to `C#C[C@]12C=C(C#N)C(=O)C=C1[C@@]1(C)C=C(C#N)C(=O)C(C)(C)[C@@H]1CC2`, for which, in the assay on RAW (raw), the IC50 stood at 3 nM. `CC1(C)C(=O)C(C#N)=C[C@]2(C)C3=CC(=O)C(C#N)=CC3(C#C[Si](C)(C)C)CC[C@@H]12` (mixture of isomers) showed an IC50 with RAW (Mus musculus, RAW, 24 h) of 3 nM. The same measure, in the same setting: the figure for `CC#C[C@]12C=C(C#N)C(=O)C=C1[C@@]1(C)C=C(C#N)C(=O)C(C)(C)[C@@H]1CC2` (racemic) is 5 nM; for `CCC#C[C@]12C=C(C#N)C(=O)C=C1[C@@]1(C)C=C(C#N)C(=O)C(C)(C)[C@@H]1CC2` (racemic) it is 20 nM; for `CC[C@]12C=C(C#N)C(=O)C=C1[C@@]1(C)C=C(C#N)C(=O)C(C)(C)[C@@H]1CC2` (racemic) it is 10 nM. `C#C[C@]12C=C(C#N)C(=O)C=C1[C@@]1(C)C=C(C#N)C(=O)C(C)(C)[C@@H]1CC2` (racemic) [listing 1 of 2 here]: the IC50 in the assay on RAW (raw) was found to be 1 nM. In turn, `C=C[C@]12C=C(C#N)C(=O)C=C1[C@@]1(C)C=C(C#N)C(=O)C(C)(C)[C@@H]1CC2` (racemic) gave an IC50 in the assay with RAW (Mus musculus, RAW, 24 h) of 10 nM.

With `CC1(C)C(=O)C(C#N)=C[C@]2(C)C3=CC(=O)C(C#N)=C[C@]3(C#CC#N)CC[C@@H]12` (racemic), in the assay with RAW (Mus musculus, RAW, 24 h), the IC50 came to 4 nM. For the compound `C#C[C@]12C=C(C#N)C(=O)C=C1[C@@]1(C)C=C(C#N)C(=O)C(C)(C)[C@@H]1CC2` (racemic) [listing 2 of 2 here], the outcome in assay [1] and in assay [2] was Active. `CC1(C)CC[C@]2(C(=O)O)CC[C@]3(C)[C@H](C(=O)C=C4[C@@]5(C)C=C(C#N)C(=O)C(C)(C)[C@@H]5CC[C@]43C)[C@@H]2C1` [BARDOXOLONE] yielded an IC50 in the assay with RAW (Mus musculus, RAW, 24 h) of 20 nM. In addition, the outcome in assay [1] and in assay [2] was Active. In turn, `CC1(C)CC[C@]2(C#N)CC[C@]3(C)C(C(=O)C=C4[C@@]5(C)C=C(C#N)C(=O)C(C)(C)[C@@H]5CC[C@]43C)C2C1` (some centres undefined) [CDDO-CN] yielded an IC50 in the assay with RAW (Mus musculus, RAW, 24 h) of 1 nM.

On to `C[C@@H]1C[C@H]2[C@@H]3CCC4=CC(=O)C=C[C@]4(C)[C@@]3(F)[C@@H](O)C[C@]2(C)[C@@]1(O)C(=O)CO` [DEXAMETHASONE], for which the 50% inhibitory concentration (IC50) in the assay with RAW (Mus musculus, RAW, 24 h) was found to be 20 nM.
